For data set [1] the following is noted: preclinical model; cited from earlier work.
A further data set deals with U-87 MG glioblastoma. As to the kind of experiment: Ex vivo NIRF imaging of sliced brains. In kind it is in vivo, mouse. The following applies: U-87 MG model, brain slices 48 hours after probe injection, mean±SEM. The gist of the method:
(§1)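 Test probe (1 nmol) injected via tail vein; controls were 1 nmol nonspecific RAD-peptide dye conjugate and a blocking mix (1 nmol probe plus 20 nmol unlabeled cRGD). Mice were killed at 48 h; whole brains were sliced coronally and imaged on Odyssey (800 nm channel, sensitivity 5, 21 μm resolution). Signal was background-subtracted and area-weighted, tumor vs corresponding normal brain; tumor confirmed by H&E.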

A further data set has as its system TS543 glioblastoma. The data set can be described thus: Ex vivo NIRF imaging of sliced brains. In kind it is in vivo, mouse. The following applies: TS543 model, brain slices 48 hours after probe injection, mean±SEM. The gist of the method:
as §1

The subject of another data set is RCAS-PDGF glioblastoma. As to the kind of experiment: Ex vivo NIRF imaging of sliced brains. The class given is in vivo, mouse. The conditions noted are these: RCAS-PDGF model, brain slices 48 hours after probe injection, mean±SEM. An outline of the steps:
as §1

On to `CC1(C)C(=CC=C2CCCC(C=CC3=[N+](CCCCCC(=O)[O-])c4ccc(S(=O)(=O)[O-])cc4C3(C)C)=C2Oc2ccc(S(=O)(=O)[O-])cc2)N(CCCCS(=O)(=O)[O-])c2ccc(S(=O)(=O)[O-])cc21.[Na+].[Na+].[Na+].[Na+]` [IRDye 800CW], for which, in data set [1], the Toxicity entry was “good results”.
As for “IRDye 800CW-conjugated cyclic Arg-Ala-Asp-D-Phe-Lys (head to tail) [IRDye 800CW-RAD, IRDye 800CW-conjugated cyclic Arg-Ala-Asp-D-Phe-Lys peptide]”, the results for the “T/N ratio ex vivo (area-normalized fluorescence-800, tumor vs normal brain)” value with U-87 MG glioblastoma, with TS543 glioblastoma and in the data set on RCAS-PDGF glioblastoma were 10.5±1.0, 11.6±1.0 and 11.6±1.1, respectively.
